Laboratory results taken from paper PMC9851027 (ACS Omega, 2023).
Peptide text beside a SMILES is read from it. * marks the point of attachment. Propionyl = CCC(=O)*

How the values were obtained:
human NMUR2 [1] = biological target: T1, human NMUR2 (Homo sapiens, UniProt Q9GZQ4); assay: Functional in vitro FLIPR calcium mobilization assay; assay type: cell-based; settings: SD
Outline: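 Recombinant Chem-1 cells overexpressing full-length human NMUR2, grown in DMEM/10% FBS with selection, seeded at 5×10^5 cells/mL 16 h before assay. Loaded with Calcium 6 dye plus 2 mM probenecid for 60 min at 37 °C. Fractions given as 12-point 1:3 dilutions in HBSS/20 mM Hepes/0.1% BSA, final 1.1 μM–[…]. Read by FLIPR at 0.5 Hz as peak minus baseline fluorescence; Hill fit, mean ± standard deviation of two experiments.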

human NMUR2 [2] = biological target: T1, human NMUR2; assay: Competitive radioligand binding assay with [^125I]NMU-8

T1 sequence (Q9GZQ4 whole entry): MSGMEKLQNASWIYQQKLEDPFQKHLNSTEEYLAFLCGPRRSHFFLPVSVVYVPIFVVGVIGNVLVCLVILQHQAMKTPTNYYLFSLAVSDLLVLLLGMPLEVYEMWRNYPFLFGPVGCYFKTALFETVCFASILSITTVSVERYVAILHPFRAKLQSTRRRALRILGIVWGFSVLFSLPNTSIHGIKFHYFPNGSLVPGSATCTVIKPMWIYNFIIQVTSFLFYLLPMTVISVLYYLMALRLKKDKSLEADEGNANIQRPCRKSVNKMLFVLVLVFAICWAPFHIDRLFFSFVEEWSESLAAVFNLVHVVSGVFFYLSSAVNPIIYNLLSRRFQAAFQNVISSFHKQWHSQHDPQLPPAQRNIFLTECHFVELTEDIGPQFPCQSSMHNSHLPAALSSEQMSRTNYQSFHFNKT

CCC(=O)N[C@H](C(=O)N[C@@H](CC(C)C)C(=O)N[C@@H](CCC(N)=O)C(=O)N[C@@H](CCCNC(=N)N)C(=O)NCC(=O)N[C@@H](CO)C(=O)NCC(=O)N[C@H](C(=O)N[C@@H](C)C(=O)N[C@@H](C)C(=O)N[C@H](C(=O)N[C@@H](CC(=O)O)C(=O)N[C@@H](Cc1ccccc1)C(=O)N[C@H](C(=O)N[C@@H](CCCCN)C(=O)N[C@@H](CCCCN)C(=O)N[C@@H](CC(=O)O)C(=O)N[C@@H](Cc1c[nH]cn1)C(=O)N[C@H](C(=O)N[C@@H](C)C(=O)N[C@H](C(=O)N[C@@H](Cc1c[nH]c2ccccc12)C(=O)NCC(=O)N[C@@H](CCCNC(=N)N)C(=O)N1CCC[C@H]1C(=O)N[C@@H](Cc1ccccc1)C(=O)N[C@@H](Cc1ccccc1)C(=O)N[C@@H](CC(C)C)C(=O)N[C@@H](Cc1ccccc1)C(=O)N[C@@H](CCCNC(=N)N)C(=O)N1CCC[C@H]1C(=O)N[C@@H](CCCNC(=N)N)C(=O)N[C@@H](CC(N)=O)C(N)=O)[C@@H](C)O)[C@@H](C)O)[C@@H](C)O)C(C)C)[C@@H](C)O)[C@@H](C)CC [fraction c] (Propionyl-ILQRGSGTAAVDFTKKDHTATWGRPFFLFRPRN-NH2)
EC50 (human NMUR2 [1]): 1.02 nM | IC50 (human NMUR2 [2]): 2.19 nM
